Assay results reported in paper PMC4475435 (Clinical therapeutics, 2015).
Like-named read-outs stand apart in the source and are kept apart here. Marks after values point to notes of the source that are not given here.

Legend:
[1] = cited from earlier work
[2] = weight used: Weight, cited from earlier work
[3] = Population-based PK model; assay type: in vivo, human
Procedure, shortened: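 Matched case-control: overweight/obese children (≥85th percentile, CDC charts) vs normal-weight controls matched on age (±1 y), SCr (±0.4 mg/dL), nephrotoxic co-medication and ICU stay; 389 serum levels, mostly drawn after third dose, with full dosing history. One-compartment first-order model, FOCE with interaction; age and SCr on CL; weight on Vd, weight^0.75 on CL; MAP Bayesian POSTHOC individual estimates; 1000-replicate bootstrap 95% CIs.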

[4] = 4 normal-weight adults (Weight <115% IW), 25–30 y, weight used: Weight, SD
[5] = 6 morbidly obese adults (Weight >190% IW), 27–37 y, weight used: Weight, SD
[6] = 6 morbidly obese adults, 27–37 y, weight used: IW, SD
[7] = 24 morbidly obese adults (Weight >190% IW), 41 (7) y, weight used: Weight, SD
[8] = 24 morbidly obese adults, weight used: IW, SD
[9] = 24 normal-weight adults, weight used: IW, SD
[10] = 18 overweight children, age 5, 0.5–18 y
[11] = bootstrap analysis of 1000 replicates
[12] = obese and overweight children compared with those with normal weight
[13] = overweight/obese cases versus normal-weight controls, 87 matched pairs

CN[C@H](CC(C)C)C(=O)N[C@H]1C(=O)N[C@@H](CC(N)=O)C(=O)N[C@H]2C(=O)N[C@H]3C(=O)N[C@H](C(=O)N[C@H](C(=O)O)c4cc(O)cc(O)c4-c4cc3ccc4O)[C@H](O)c3ccc(c(Cl)c3)Oc3cc2cc(c3O[C@@H]2O[C@H](CO)[C@@H](O)[C@H](O)[C@H]2O[C@H]2C[C@](C)(N)[C@H](O)[C@H](C)O2)Oc2ccc(cc2Cl)[C@H]1O [vancomycin]
Clearance, Mean (SD) or Median (Range) [1, 4]: 0.065 (0.004) L/kg/h
Vd, Mean (SD) or Median (Range) [1, 4]: 0.39 (0.06) L/kg
Clearance, Mean (SD) or Median (Range) [1, 5]: 0.066 (0.01) L/kg/h
Vd, Mean (SD) or Median (Range) [1, 5]: 0.26 (0.03) L/kg
Clearance, Mean (SD) or Median (Range) [1, 6]: 0.174 (0.04) L/kg/h
Vd, Mean (SD) or Median (Range) [1, 6]: 0.68 (0.07) L/kg
Clearance, Mean (SD) or Median (Range) [1, 7]: 0.072 (0.012) L/kg/h
Vd, Mean (SD) or Median (Range) [1, 7]: 0.32 (0.05) L/kg
Clearance, Mean (SD) or Median (Range) [1, 8]: 0.186 (0.042) L/kg/h
Vd, Mean (SD) or Median (Range) [1, 8]: 0.83 (0.08) L/kg
Clearance, Mean (SD) or Median (Range) [1, 9]: 0.06 (0.024) L/kg/h
Vd, Mean (SD) or Median (Range) [1, 9]: 0.64 (0.26) L/kg
Vd, Mean (SD) or Median (Range) ([1]; 37 underweight adults (Weight <80% IW), weight used: IW, 95% CI 0.55–0.68): 0.62 (0.55–0.68 ^‡) L/kg
Clearance, Mean (SD) or Median (Range) ([1]; 107 obese adults (Weight >120% LBM), weight used: Weight, range of means): 0.0366–0.051 ^† L/kg/h
Vd, Mean (SD) or Median (Range) ([1]; 108 obese adults (Weight >130% IW), weight used: IW, 95% CI 0.82–0.97): 0.89 (0.82–0.97 ^‡) L/kg
Vd, Mean (SD) or Median (Range) ([1]; 108 obese adults (Weight >130% IW), weight used: Weight, 95% CI 0.52–0.59): 0.56 (0.52–0.59 ^‡) L/kg
Clearance, Mean (SD) or Median (Range) ([2]; 13 underweight children): 0.18 (0.09) L/kg/h
Vd, Mean (SD) or Median (Range) ([2]; 13 underweight children): 0.97 (0.54) L/kg
Clearance, Mean (SD) or Median (Range) [2, 10]: 0.16 (0.05) L/kg/h
Vd, Mean (SD) or Median (Range) [2, 10]: 0.81 (0.37) L/kg
Clearance, Mean (SD) or Median (Range) ([2]; 31 normal-weight children): 0.2 (0.08) L/kg/h
Vd, Mean (SD) or Median (Range) ([2]; 31 normal-weight children): 1 (0.35) L/kg
θ1, Median Bootstrap Estimate (95% CI) [3, 11]: 0.572 (0.514–0.632)
θ2, Median Bootstrap Estimate (95% CI) [3, 11]: 0.285 (0.268–0.304)
θ3, Median Bootstrap Estimate (95% CI) [3, 11]: 0.291 (0.165–0.395)
θ4, Median Bootstrap Estimate (95% CI) [3, 11]: 0.742 (0.194–1.263)
θ1, population estimate: Vd (L) = θ1 × Weight (kg) ([3]; final population PK model, 174 participants, 389 concentrations): 0.574
decrease of weight-adjusted CL [3, 12]: 10.8%
decrease of weight-adjusted Vd [3, 12]: 2.2%
mean CL, based on weight, for cases lower than controls by [3, 13]: 0.233 mL/min/kg
mean Vd, based on weight, for cases lower than controls by [3, 13]: 0.012 L/kg
